The list is not random: actives were taken first. Their share in the collection is about 2.3%.
Autophagy mod: alters autophagy in cells; MEF GFP-LC3 puncta imaging; test concentration mostly 10 µM; calls only at 10 µM (by protocol); hit rate 0.98% among 190,000; AID 463193;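 active means percentage of spot-positive cells more than 3 SD above its plate mean, without a fluorescence outlier flag or 80% toxicity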
Ins promoter up: MIN6 insulin promoter up-regulation | MIN6 insulin promoter-GFP reporter, high-content imaging; hits give high values | hit rate 0.3% among 190,000 | z-score at 5 µM;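 active means z-score above 3 at 5 µM with at least 500 cells counted in the well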
SDO1 yeast rescue: sdo1-depleted yeast growth rescue | S. cerevisiae sdo1-depleted JHY4D growth rescue, OD600 30 h; hits give high values; pdr5 snq2 efflux-pump mutant strain | z-score at 10 µM | hit rate 0.21% among 140,000;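 active means z-score above 3 at both the 24 hr and the 30 hr optical density reads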
ABCB1 block: blocks JC-1 efflux by human ABCB1 transporter; CCRF-Adr cells, flow cytometry; inhibition, % at 6.6 µM; hit rate 0.067% among 190,000; AID 1326; in the data active means inhibition above about 40%;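 further: higher value means more JC-1 retained so stronger ABCB1 efflux block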
ROMK mod: modulates human ROMK potassium channel activity. hit rate 2% among 130,000. P48048. Tet-inducible ROMK, thallium flux fluorescence; actives lie on both sides. AID 1918. B-score at 10 µM;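 active means signal ratio slope over the read window, or its plate-corrected B-score, at least 3 SD from the plate mean, either direction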;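 further: B-score of the F/F0 ratio slope over 7 to 12 s after thallium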
Target sequence (P48048 whole entry, looked up): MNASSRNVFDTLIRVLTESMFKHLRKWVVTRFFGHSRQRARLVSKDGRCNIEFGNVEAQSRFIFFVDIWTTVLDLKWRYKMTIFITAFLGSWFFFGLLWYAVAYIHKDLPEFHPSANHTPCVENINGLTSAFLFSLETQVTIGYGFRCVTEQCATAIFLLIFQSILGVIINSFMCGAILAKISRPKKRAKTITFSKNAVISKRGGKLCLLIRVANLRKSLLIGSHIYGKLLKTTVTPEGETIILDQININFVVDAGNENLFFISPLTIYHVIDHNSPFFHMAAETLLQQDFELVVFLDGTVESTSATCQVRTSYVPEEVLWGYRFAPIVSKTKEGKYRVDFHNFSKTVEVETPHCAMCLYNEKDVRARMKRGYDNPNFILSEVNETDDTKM
ABCG2 block: inhibitors of human ABCG2 transporter, ABCB1 counter-screen; IgMXP3 cells, JC-1 efflux, flow cytometry; inhibition, % at 6.6 µM; hit rate 0.1% among 190,000;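 active means inhibition above 80%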
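Test system: IgMXP3 (ABCG2) plus far-red-tagged CCRF-Adr (ABCB1) cells / Amount: 3 million cells/mL in well / Reagent: JC-1 transporter substrate / Timing: 10 min compound exposure, 25 °C / Signal: flow cytometry, 530 nm JC-1 signal / Read-out: percent efflux inhibition, scaled nicardipine 100% to DMSO 0% / Benchmarks: nicardipine as high control, DMSO as low control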
Numbers stand for hits; . = inactive; ? = inconclusive; / = no result shown; + = active, no number.

SMILES	Autophagy mod	Ins promoter up	SDO1 yeast rescue	ABCB1 block	ROMK mod	ABCG2 block
Cc1cnc(NC(=O)Cc2cccs2)s1	.	.	/	.	.	.
COCCNS(=O)(=O)c1cc(OC)ccc1OC	.	.	/	.	.	.
NNS(=O)(=O)c1ccc(Sc2ccccn2)c([N+](=O)[O-])c1	/	.	/	/	/	/
CNC(=O)C1CC(=O)N/C(=N/N=C(\C)c2cccs2)S1 (stereo not drawn)	.	3.7	.	.	/	.
CCOC(=O)CCSc1nc(C)cc(C(F)(F)F)c1C#N	+	.	.	.	/	.
CNCCCC1c2ccccc2C=Cc2ccccc21	.	/	.	.	/	.
CCOC(=O)c1c(N)c2cc([N+](=O)[O-])ccc2n1C	/	.	/	/	/	/
C/C(CC(=O)Nc1cccnc1)=N\NC(=O)C(=O)Nc1cccc(C)c1	+	.	.	.	.	.
O=c1cc(/N=C/c2coc3c(ccc4ccccc43)c2=O)[nH]c(=S)[nH]1	.	?	.	.	/	.
CCCc1cc(-n2ccnc2)n2c(nc3ccccc32)c1C#N	.	5.52	.	.	/	.
Cc1ccc(S(=O)(=O)Nc2ccc(C(OC(=O)c3ccccc3[N+](=O)[O-])(C(F)(F)F)C(F)(F)F)cc2)cc1	.	.	.	.	/	.
O=C(CCCN1C(=O)c2ccccc2C1=O)Nc1nnc(C2CC2)s1	.	.	/	.	.	.
O=C1C(=O)N(CC2CCCO2)C(c2ccccc2[N+](=O)[O-])/C1=C(/O)c1ccccc1 (stereo not drawn)	.	.	/	.	.	.
CCOc1ccc(CCNC(=O)C2=C(C)C(=O)OC23CCCCC3)cc1OCC	.	.	/	.	/	.
CCCNC(=O)c1sc2c(c1C(=O)Nc1ccccn1)CCCC2	+	.	/	.	.	.
CN1C(=O)CC(N2CCN(Cc3ccc(Cl)cc3)CC2)C1=O (stereo not drawn)	.	3.88	.	.	.	.
COc1cc(-c2nc(-c3ccc(NC(=O)c4ccc5c(c4)OCO5)cc3)no2)cc(OC)c1OC	+	.	.	.	.	.
CN(CC(=O)NCc1ccccn1)S(=O)(=O)c1ccc(Br)cc1	.	.	/	.	.	.
COc1ccc2c(C(=O)CN(C)C3CCCCC3)c[nH]c2c1	.	4.5	.	.	/	.
COC(=O)c1cccc(NC(=O)CSc2nc3cccnc3n2C)c1	.	.	.	.	-3.4	.
O=C(Nc1nc2ccccc2n1CCN1CCOCC1)c1cn(-c2ccccc2)nc1-c1ccccc1	+	.	.	.	/	.
O=Nc1c(O)n(Cc2ccc(Cl)cc2)c2ccccc12	.	3	.	.	/	.
CC(C)CCn1c(=O)c2ccccc2n2c(CN3C(=O)NC4(CCC(C)CC4)C3=O)nnc12 (stereo not drawn)	.	.	.	.	4.03	.
Nc1nc(-c2ccccn2)nc(N)c1Cc1ccc(Cl)cc1Cl	+	.	/	.	.	.
Cc1ccc([N+](=O)[O-])cc1NC(=O)c1cccs1	.	3.2	/	.	.	.
SMILES	Autophagy mod	Ins promoter up	SDO1 yeast rescue	ABCB1 block	ROMK mod	ABCG2 block
Cc1ccc(S(=O)(=O)c2cc3ccccc3nc2N)cc1	.	.	/	.	.	.
COc1cc(/C=C(\C#N)c2nc3ccccc3[nH]2)c([N+](=O)[O-])cc1OCc1ccccc1	.	.	.	.	.	.
CN(C)c1ccc(/C=C/c2ccc3ccccc3[n+]2C)cc1	+	?	.	.	/	.
Cc1ccc(C)c2nc3sc(C(=O)N4CCCc5ccccc54)c(N)c3cc12	+	/	.	.	/	.
CCN(C(=O)COC(=O)c1ccc(N2C(=O)c3ccccc3C2=O)cc1)C1CCS(=O)(=O)C1 (stereo not drawn)	.	.	/	.	.	.
CSCCOC(=O)C1=C(C)Nc2ccc(C)cc2S1	+	/	.	.	.	.
O=C(CCCc1nc(-c2ccccc2Cl)no1)NC1CCCCC1	+	.	.	.	.	.
CC(C)Cn1c(N2CCN(CC(=O)Nc3ccc(Cl)cc3)CC2)nc2ccccc21	.	.	/	.	/	.
O=C(O)C1CCC(NSc2ccccc2[N+](=O)[O-])CC1 (stereo not drawn)	/	.	/	/	/	/
Cc1ccc(NC(=O)CCOc2ccccc2C)cc1F	.	.	/	.	.	.
O=C(Cn1c(=O)oc2cc(S(=O)(=O)N3CCCCC3)ccc21)N1CCc2ccccc21	+	.	.	.	/	.
C=CCn1c2ccccc2c2nnc(SCN3C(=O)c4ccccc4C3=O)nc21	.	.	.	.	.	.
CC(C)CSC1=NSC2=NC(=O)/C(=C\c3ccccc3)C(=N)N12	.	.	/	.	1.84	.
CCOc1ccc2nc(N3C(=O)/C(=C/c4ccc(Cl)cc4)NC3=S)sc2c1	+	.	.	.	/	.

Screening data: PubChem BioAssay, several laboratories
